This note sets out measurements from ChEMBL document CHEMBL2331482, “Synthesis of some new 2-(3-pyridyl)-4,5-disubstituted thiazoles as potent antimicrobial agents” (2013).

Converted amounts (≈) assume the structure as drawn. The source made the active and inactive calls. The rule behind the calls is not given here.

Common to all, as to assay type: functional
The subject of assay [1] is Aspergillus clavatus. The assay can be described thus: Antifungal activity against Aspergillus clavatus RCMB 02593 assessed as growth inhibition after 48 hrs by twofold serial dilution method. The conditions noted are these: RCMB 02593, 48 h. The essentials:
(§1)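 Fungi were tested by microdilution in Sabouraud liquid medium. Only compounds with disc-diffusion zones >10 mm went on to this test. DMF stocks (1000 µg/mL) were serially diluted twofold to 500–0.007 µg/mL. Sealed plates were held 48 h at 25 °C in a humid chamber. MIC was the lowest concentration without visible turbidity. DMF and uninoculated-medium controls ran in parallel.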

Assay [2] deals with Klebsiella pneumoniae. The assay can be described thus: Antibacterial activity against Klebsiella pneumoniae RCMB 010093 assessed as growth inhibition after 24 hrs by twofold serial dilution method. The essentials: (§2)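 Broth microdilution in Müller–Hinton broth, 96-well plates. Only compounds giving disc-diffusion zones >10 mm were tested. DMF stocks (1000 µg/mL) were diluted twofold to a final 500–0.007 µg/mL, with about 10^6 CFU/mL bacteria. Sealed plates ran 24 h at 37 °C in a humid chamber. MIC was the lowest concentration with no visible turbidity. DMF and uninoculated-medium controls were included.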

For assay [3], the system named is Candida albicans. The assay can be described thus: Antifungal activity against Candida albicans RCMB 05035 assessed as growth inhibition after 48 hrs by twofold serial dilution method. The essentials: as §1
Assay [4] has as its system Proteus vulgaris. The assay can be described thus: Antibacterial activity against Proteus vulgaris RCMB 010085 assessed as growth inhibition after 24 hrs by twofold serial dilution method. The essentials:
as §2

Assay [5] deals with Staphylococcus aureus. The experiment in a line: Antibacterial activity against Staphylococcus aureus RCMB 010027 assessed as growth inhibition after 24 hrs by twofold serial dilution method. The conditions noted are these: RCMB 010027, 24 h. The essentials: as §2
Assay [6] has as its system Bacillus subtilis. The assay can be described thus: Antibacterial activity against Bacillus subtilis RCMB 010063 assessed as growth inhibition after 24 hrs by twofold serial dilution method. The conditions noted are these: RCMB 010063, 24 h. The essentials: as §2
Assay [7] has as its system Shigella flexneri. The assay can be described thus: Antibacterial activity against Shigella flexneri RCMB 0100542 assessed as growth inhibition after 24 hrs by twofold serial dilution method. The essentials: as §2
For assay [8], the system named is Streptococcus pyogenes. The assay can be described thus: Antibacterial activity against Streptococcus pyogenes RCMB 010015 assessed as growth inhibition after 24 hrs by twofold serial dilution method. The essentials: as §2
Assay [9] relates to Neisseria gonorrhoeae. The experiment in a line: Antibacterial activity against Neisseria gonorrhoeae RCMB 010076 assessed as growth inhibition after 24 hrs by twofold serial dilution method. The essentials: as §2
The subject of assay [10] is Aspergillus fumigatus. The experiment in a line: Antifungal activity against Aspergillus fumigatus RCMB 02564 assessed as growth inhibition after 48 hrs by twofold serial dilution method. The conditions noted are these: RCMB 02564, 48 h. The essentials: as §1
For assay [11], the system named is Staphylococcus epidermidis. The assay can be described thus: Antibacterial activity against Staphylococcus epidermidis RCMB 010024 assessed as growth inhibition after 24 hrs by twofold serial dilution method. The conditions noted are these: RCMB 010024, 24 h. The essentials: as §2
Assay [12] concerns Pseudomonas aeruginosa. The assay can be described thus: Antibacterial activity against Pseudomonas aeruginosa RCMB 010043 assessed as growth inhibition after 24 hrs by twofold serial dilution method. The essentials: as §2
Assay [13] has as its system Talaromyces marneffei. The assay can be described thus: Antifungal activity against Penicillium marneffei RCMB 01267 assessed as growth inhibition after 48 hrs by twofold serial dilution method. The essentials: as §1
The test system of assay [14] is Enterococcus faecalis. The experiment in a line: Antibacterial activity against Enterococcus faecalis RCMB 010068 assessed as growth inhibition after 24 hrs by twofold serial dilution method. The essentials:
as §2

Assay [15] deals with Geotrichum candidum. The experiment in a line: Antifungal activity against Geotricum candidum RCMB 05096 assessed as growth inhibition after 48 hrs by twofold serial dilution method. The conditions noted are these: RCMB 05096, 48 h. The essentials: as §1

A word on the MIC: it is the lowest concentration found to suppress growth. As for `CC(=O)Nc1ccc(-c2csc(-c3cccnc3)n2)cc1`, the MIC in assay [1] came out at 15.6 µg/mL (≈ 52.9 µM); in assay [5] it was 3.9 µg/mL (≈ 13.2 µM); in [6] it was 0.97 µg/mL (≈ 3.28 µM); in assay [10], 7.81 µg/mL (≈ 26.4 µM); in assay [11], 1.95 µg/mL (≈ 6.6 µM); in [15], 7.81 µg/mL (≈ 26.4 µM). In addition, the MIC entry in [2], in assay [3], in [4], in assay [7], in assay [8] and in assay [9] was “inactive” each time. The MIC result in assay [12], in assay [13] and in assay [14] was “inactive” each time.

As for `COc1ccc(/C=C/C(=O)c2sc(-c3cccnc3)nc2C)cc1`, the minimum inhibitory concentration (MIC) came out at 31.2 µg/mL (≈ 92.9 µM) in assay [1]; 3.9 µg/mL (≈ 11.6 µM) in [2] (RCMB 010093, 24 h); 62.5 µg/mL (≈ 186 µM) in assay [3] (RCMB 05035, 48 h); 7.81 µg/mL (≈ 23.2 µM) in [4] (RCMB 010085, 24 h); 3.9 µg/mL (≈ 11.6 µM) in [5]; 1.95 µg/mL (≈ 5.8 µM) in [6]. Also, the MIC in assay [7] (RCMB 0100542, 24 h) stood at 7.81 µg/mL (≈ 23.2 µM); in assay [8] (RCMB 010015, 24 h) it was 31.2 µg/mL (≈ 92.9 µM); in [9] (RCMB 010076, 24 h), 125 µg/mL (≈ 372 µM); in assay [10] it was 15.6 µg/mL (≈ 46.5 µM); in assay [11], 3.9 µg/mL (≈ 11.6 µM); in assay [12] (RCMB 010043, 24 h), 250 µg/mL (≈ 743 µM). Further, the MIC in [13] (RCMB 01267, 48 h) is 7.81 µg/mL (≈ 23.2 µM); in assay [14] (RCMB 010068, 24 h) it was 62.5 µg/mL (≈ 186 µM); in [15] it was 7.81 µg/mL (≈ 23.2 µM).

For the compound `C[C@@H]1[C@H](O)[C@@H](C)/C=C/C=C/C=C/C=C/C=C/C=C/C=C/[C@H](O[C@@H]2O[C@H](C)[C@@H](O)[C@H](N)[C@@H]2O)C[C@@H]2O[C@](O)(C[C@@H](O)C[C@@H](O)[C@H](O)CC[C@@H](O)C[C@@H](O)CC(=O)O[C@H]1C)C[C@H](O)[C@H]2C(=O)O` [AMPHOTERICIN B], the MIC in [1] amounted to 1.95 µg/mL (≈ 2.11 µM); in [3] (RCMB 05035, 48 h), 0.24 µg/mL (≈ 0.26 µM); in assay [10], 0.97 µg/mL (≈ 1.05 µM); in assay [13] (RCMB 01267, 48 h), 1.95 µg/mL (≈ 2.11 µM); in assay [15], 0.48 µg/mL (≈ 0.519 µM).

Turning to `Cc1nc(-c2cccnc2)sc1C(=O)/C=C/c1ccc(Cl)cc1`, the minimum inhibitory concentration (MIC) in assay [1] came out at 125 µg/mL (≈ 367 µM); in assay [2] (RCMB 010093, 24 h) it was 31.2 µg/mL (≈ 91.7 µM); in [3] (RCMB 05035, 48 h), 250 µg/mL (≈ 733 µM); in assay [4] (RCMB 010085, 24 h) it was 62.5 µg/mL (≈ 183 µM); in assay [5], 62.5 µg/mL (≈ 183 µM); in assay [6], 31.2 µg/mL (≈ 91.7 µM). The MIC in [10] stood at 62.5 µg/mL (≈ 183 µM); in assay [11] it was 31.2 µg/mL (≈ 91.7 µM); in assay [13] (RCMB 01267, 48 h), 62.5 µg/mL (≈ 183 µM); in assay [15], 31.2 µg/mL (≈ 91.7 µM). Moreover, the MIC entry in [7], in assay [8], in assay [9], in [12] and in [14] was “inactive” each time.

As for `Cc1nc(-c2cccnc2)sc1C(=O)/C=C/c1ccc(F)cc1F`, the minimum inhibitory concentration (MIC) was found to be 125 µg/mL (≈ 365 µM) in [1]; 31.2 µg/mL (≈ 91.3 µM) in assay [2] (RCMB 010093, 24 h); 500 µg/mL (≈ 1460 µM) in [3] (RCMB 05035, 48 h); 62.5 µg/mL (≈ 183 µM) in [4] (RCMB 010085, 24 h); 31.2 µg/mL (≈ 91.3 µM) in assay [5]; 15.6 µg/mL (≈ 45.7 µM) in [6]. Moreover, the MIC in [10] was 62.5 µg/mL (≈ 183 µM); in assay [11] it was 31.2 µg/mL (≈ 91.3 µM); in assay [13] (RCMB 01267, 48 h) it was 62.5 µg/mL (≈ 183 µM); in assay [14] (RCMB 010068, 24 h) it was 250 µg/mL (≈ 730 µM); in assay [15], 62.5 µg/mL (≈ 183 µM). The MIC entry in [7], in assay [8], in assay [9] and in assay [12] was “inactive” throughout.

As for `COc1ccc(C2CC(c3sc(-c4cccnc4)nc3C)=NN2)cc1` (stereo not given), the MIC in assay [1] is 62.5 µg/mL (≈ 178 µM); in assay [2] (RCMB 010093, 24 h) it was 62.5 µg/mL (≈ 178 µM); in assay [3] (RCMB 05035, 48 h) it was 250 µg/mL (≈ 713 µM); in assay [4] (RCMB 010085, 24 h), 31.2 µg/mL (≈ 89.2 µM); in assay [5], 15.6 µg/mL (≈ 44.6 µM); in assay [6] it was 15.6 µg/mL (≈ 44.6 µM). For the same compound, the minimum inhibitory concentration (MIC) in [7] (RCMB 0100542, 24 h) came to 62.5 µg/mL (≈ 178 µM); in assay [9] (RCMB 010076, 24 h), 500 µg/mL (≈ 1430 µM); in assay [10], 31.2 µg/mL (≈ 89.2 µM); in assay [11], 15.6 µg/mL (≈ 44.6 µM); in [13] (RCMB 01267, 48 h) it was 62.5 µg/mL (≈ 178 µM); in assay [14] (RCMB 010068, 24 h) it was 250 µg/mL (≈ 713 µM). The MIC in assay [15] came out at 31.2 µg/mL (≈ 89.2 µM). Further, the MIC result in assay [8] and in assay [12] was “inactive” throughout.

In the case of `O=c1oc2ccccc2cc1-c1csc(-c2cccnc2)n1`, the MIC is 15.6 µg/mL (≈ 51 µM) in [1]; 7.81 µg/mL (≈ 25.5 µM) in [2] (RCMB 010093, 24 h); 125 µg/mL (≈ 408 µM) in [3] (RCMB 05035, 48 h); 15.6 µg/mL (≈ 51 µM) in assay [4] (RCMB 010085, 24 h); 7.81 µg/mL (≈ 25.5 µM) in [5]; 3.9 µg/mL (≈ 12.7 µM) in assay [6]. Further, the MIC is 1.95 µg/mL (≈ 6.37 µM) in assay [7] (RCMB 0100542, 24 h); 7.81 µg/mL (≈ 25.5 µM) in assay [8] (RCMB 010015, 24 h); 62.5 µg/mL (≈ 204 µM) in assay [9] (RCMB 010076, 24 h); 15.6 µg/mL (≈ 51 µM) in assay [10]; 3.9 µg/mL (≈ 12.7 µM) in [11]; 62.5 µg/mL (≈ 204 µM) in [12] (RCMB 010043, 24 h). The MIC in assay [13] (RCMB 01267, 48 h) is 31.2 µg/mL (≈ 102 µM); in assay [14] (RCMB 010068, 24 h), 62.5 µg/mL (≈ 204 µM); in assay [15] it was 15.6 µg/mL (≈ 51 µM).
